# Screens: PubChem, several laboratories
# CAL PDZ FP-1 – inhibitors of human CAL PDZ peptide binding; Q9HD26; purified CAL PDZ, TMR-peptide fluorescence polarization, 1 h; inhibition, % at 24.9 µM; hit rate 0.92% among 300,000;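 active = mean inhibition of at least 30% with at least half of replicates also reaching 30%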;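 note: 0% = DMSO neutral control and 100% = excess unlabeled competitor peptide PRC23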
# Tn6 DDE FP – DD(E)-Tn6 binding inhibition, primary FP screen | P02675 | Fibrin DD(E) TRITC-Tn6 fluorescence polarization displacement | inhibition, % at 8.3 µM | hit rate 0.21% among 370,000;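 active = inhibition above a per-campaign cutoff: mean of compounds within control limits plus 3 SD, cut at about 15% in these data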;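 note: 0% = median of all compound wells on the plate and 100% = blocking peptide control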
# CAL PDZ FP-2 – blocks peptide binding to human CAL PDZ domain. Q9HD26. purified CAL PDZ, TMR-peptide fluorescence polarization, 1 h. inhibition, % at 20 µM. hit rate 0.02% among 330,000. AID 504414;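 active = highest replicate inhibition of at least 40%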;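 note: plate controls were DMSO neutral control wells for no effect and unlabeled competitor peptide control wells for full effect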
#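 Assay system – tagged CAL PDZ protein CerCALP, purified · Timing – 1 h at RT · Compound – single point, 20 µM · Measured by – fluorescence polarization from S- and P-plane intensities, G-factor corrected · Evaluation – inhibition from polarization loss · Probe or stimulus – TMR reporter peptide T*-PRC34 · Buffer or medium – pH 7.4 phosphate-saline buffer, reducing agent, detergent, IgG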
# GRK2 inh – blocks RNA aptamer binding to human GRK2. bead flow cytometry, FAM-aptamer displacement from GRK2. AID 488847. inhibition of aptamer binding, % at 10 µM. hit rate 0.59% among 330,000;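 active = inhibition of aptamer binding above 40%, roughly 3 SD of noise, on plates passing a quality check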;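 note: median bead fluorescence of bound FAM aptamer so fluorescent compounds give negative values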
# Target sequence (P25098 whole entry, looked up): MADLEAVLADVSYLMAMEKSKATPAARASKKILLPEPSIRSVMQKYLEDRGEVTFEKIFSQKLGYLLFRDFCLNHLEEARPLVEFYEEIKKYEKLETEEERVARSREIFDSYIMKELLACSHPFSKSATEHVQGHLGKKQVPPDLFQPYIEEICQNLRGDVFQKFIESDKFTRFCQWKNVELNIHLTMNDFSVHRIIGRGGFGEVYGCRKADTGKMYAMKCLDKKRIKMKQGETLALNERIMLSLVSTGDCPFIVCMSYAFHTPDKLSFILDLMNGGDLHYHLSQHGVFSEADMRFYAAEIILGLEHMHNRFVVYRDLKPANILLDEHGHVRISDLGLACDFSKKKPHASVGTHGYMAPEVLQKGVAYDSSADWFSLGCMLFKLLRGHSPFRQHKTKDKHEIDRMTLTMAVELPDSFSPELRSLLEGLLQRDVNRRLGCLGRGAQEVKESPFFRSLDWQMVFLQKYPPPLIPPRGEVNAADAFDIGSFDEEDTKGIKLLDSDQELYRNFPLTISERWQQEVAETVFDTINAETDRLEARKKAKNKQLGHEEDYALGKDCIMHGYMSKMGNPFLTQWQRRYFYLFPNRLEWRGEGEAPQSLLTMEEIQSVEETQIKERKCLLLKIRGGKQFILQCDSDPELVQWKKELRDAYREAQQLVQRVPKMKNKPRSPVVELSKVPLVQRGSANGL
# DDE Tn7 FP inh – DD(E)-Tn7 binding inhibition, primary FP screen; P02675; hit rate 0.13% among 370,000; AID 720508; FP displacement of FITC-Tn7 peptide from fibrin DD(E); 0% = median of compound wells per plate; inhibition, % at 8.3 µM;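 active = inhibition above the mean of compounds falling within the control limits plus 3 SD of them, cut at about 14% in these data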;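 note: 0% = plate median of compound wells and 100% = 10 µM Aha-Tn7 peptide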
#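 Assay system: Human clot-derived fibrin DD(E) complex | Buffer or medium: Tris/NaCl/CaCl2 buffer, pH 7.8 | Repeats: One replicate per compound | Benchmarks: Aha-Tn7 high control | Measure: % inhibition scaled between sample-field median and high-control FP | Schedule: 10 min plus 3 h, room temperature | Signal: Fluorescence polarization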
# ARNT-TACC3 inh – disrupts binding between human ARNT and TACC3; hit rate 0.66% among 390,000; AlphaScreen His-ARNT PAS-B/GST-TACC3 binding, luminescence; TACC3 fragment carries E629A point mutation; inhibition, % at 9.99 µM; AID 623870;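 active = mean inhibition of replicates at least 50% and at least half of replicates each reaching 50%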;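 note: 0% = complete ARNT plus TACC3 wells and 100% = ARNT alone without TACC3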
# GRK2 inh confirm – human GRK2 inhibition confirmation, cherry pick 1; shares compounds with GRK2 inh; hit rate 4% among 2,000; bead-bound GRK2, FAM-aptamer displacement, flow cytometry; AID 504451; aptamer displacement, % at 10 µM;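 active = aptamer displacement above 40%, near three times the noise of non-fluorescent compounds, on plates passing quality checks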;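 note: negative values mostly reflect intrinsic compound fluorescence rather than true enhancement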
# Aptamer quench SP – aptamer fluorescence quenching in GRK2 counter-screen. AID 504580. 2,000 tested, under 10 active. fluorescence response (% of DMSO), % at 10 µM. Carboxyfluorescein RNA aptamer on beads, flow cytometry quenching; stronger effect = lower value. shares compounds with GRK2 inh;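 active = compounds that quench the bead-bound fluorescent RNA probe, cutting fluorescence to under half of the solvent control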;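 note: counterscreen run without GRK2 so only probe quenching by compound is measured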
# GRK2 confirm 2 – human GRK2 inhibition confirmation, cherry pick 2; shares compounds with GRK2 inh; bead-bound GRK2, FAM-aptamer displacement, flow cytometry; inhibition of aptamer binding, % at 10 µM; 360 tested, under 10 active;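 active = inhibition of aptamer binding above 40%, about triple the noise seen with nonglowing compounds, on plates passing quality control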;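 note: negative values mostly come from compounds that fluoresce themselves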
# FAM quench CP2 – quenches fluorescent RNA aptamer, GRK2 hit artifact. shares compounds with GRK2 inh. carboxyfluorescein RNA aptamer beads, flow cytometry quenching; stronger effect = lower value. fluorescence response vs DMSO, % at 10 µM. 360 tested, under 10 active. AID 588494;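 active = response vs DMSO under 50%, meaning signal dropped by over half, treated as fluorescence quencher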;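 note: labelled aptamer on streptavidin beads without GRK2 as a quench counter-screen; 100% = bead fluorescence of DMSO wells and lower means quenching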
# Active calls of the source: *; · = no result given. Shown are actives, neighbours in structure and some others; about 1.8% of the full set was active somewhere.
SMILES,CAL PDZ FP-1,Tn6 DDE FP,CAL PDZ FP-2,GRK2 inh,DDE Tn7 FP inh,ARNT-TACC3 inh,GRK2 inh confirm,Aptamer quench SP,others
O=C(Nc1ccc(Br)cc1)c1cccc(-n2cnnn2)c1,-5.3,-6.2,-0.4,0.0,3.2,1.5,·,·,
COc1ccc(S(=O)(=O)n2oc(=O)cc2-c2ccccc2)cc1,4.4,-1.8,-0.8,3.0,0.9,15.1,·,·,
CC(=O)N(C)C[C@H]1Oc2cc(C#Cc3ccccc3)ccc2S(=O)(=O)N([C@H](C)CO)C[C@H]1C,·,·,·,·,·,0.8,·,·,
CCC(CO)[n+]1c(C)cc(/C=C2\Sc3ccccc3N2Cc2ccccc2)cc1C (stereo not drawn),0.6,-2.8,0.4,71.0*,-15.4,-15.3,29.8,137.9,
O=C(NCCc1c[nH]c2ccccc12)c1ccc([N+](=O)[O-])cc1,-0.1,4.7,0.7,41.0*,-0.5,-1.5,·,·,GRK2 confirm 2=19.1;FAM quench CP2=100.0
C[C@H]1CN([C@@H](C)CO)S(=O)(=O)c2ccc(C3=CCCCC3)cc2O[C@H]1CN(C)Cc1ccncc1,·,·,·,·,·,10.2,·,·,
CCOc1cc(/C=C2\SC(=NC)N(C)C2=O)c(Br)cc1OC(C)=O,-1.4,2.7,-2.8,74.0*,-0.7,-11.8,-0.2,92.2,
CCOc1ccc(-n2cnnn2)cc1S(=O)(=O)NCCc1ccc(OC)c(OC)c1,-1.3,-0.4,0.8,0.0,5.3,-5.8,·,·,
Cc1onc(-c2ccccc2)c1C(=O)NCC1CCCO1 (stereo not drawn),-1.6,0.0,-1.3,91.0*,3.7,2.4,-2.0,98.8,
C[C@@H]1CN([C@H](C)CO)C(=O)c2cc(C#CC3CCCC3)cnc2O[C@@H]1CN(C)C(=O)C1CC1,·,·,·,·,·,0.5,·,·,
CC(C)C#Cc1ccc2c(c1)O[C@H](CN(C)C(=O)c1ccccc1)[C@@H](C)CN([C@H](C)CO)S2(=O)=O,·,·,·,·,·,4.2,·,·,
COc1ccc([N+](=O)[O-])cc1C(=O)NCCOc1ccc(Cl)cc1,-0.7,1.2,0.9,0.0,-0.1,1.0,·,·,
CCc1nc2c(OCC3CCCCC3)cccn2c1N(C)C(=O)c1ccccc1F,·,6.0,·,·,-4.5,·,·,·,
Cc1noc(C)c1NC(=O)Nc1cccc2c1O[C@H](CN(C)CC1CC1)[C@@H](C)CN([C@H](C)CO)C2=O,·,·,·,·,·,1.2,·,·,
O=C1C=C(O)CC(c2ccco2)C1 (stereo not drawn),-2.0,-14.2,0.2,91.0*,3.5,·,5.6,102.2,
Cc1ccc(O)c(C(=O)c2cnc3c(c2)CN(CCC(C)C)C(=O)N3)c1,-0.1,-4.8,-1.4,43.0*,4.6,-1.5,-2.1,97.5,
CCOC(=O)c1cnc(SC2CC(=O)N(c3ccc(OC)c(OC)c3)C2=O)nc1N (stereo not drawn),-4.2,0.3,-2.2,45.0*,8.0,-1.0,-4.1,98.4,
Cc1cccc2cc(-c3ccccc3)c(-c3ccccc3)c[n+]12,-2.4,7.5,-1.6,44.0*,3.0,5.0,18.2,62.5,
CC(=O)N1C[C@@H](CN2C(=O)CCC2=O)[C@@H]2C[C@H]1c1ccccc1N2C,·,5.0,·,·,-1.1,·,·,·,
Cc1ccc(N(CC(O)Cn2c3ccccc3c3ccccc32)S(C)(=O)=O)cc1 (stereo not drawn),-3.2,-11.8,-1.9,54.0*,3.8,-1.0,-0.7,101.5,
c1ccc(Nc2ncnc3[nH]ncc23)cc1,·,2.4,·,0.0,4.7,·,·,·,
Cc1c(NC(=O)CSc2nnc(C(C)N(C)C)n2-c2ccccc2)c(=O)n(-c2ccccc2)n1C (stereo not drawn),-6.1,0.3,-0.7,·,9.6,·,·,·,
C=CCOC(=O)c1c(C)nc2cc3c(cc2c1C)OCO3,-2.4,-2.8,-2.1,1.0,-4.2,2.9,·,·,
CCNc1c(NS(=O)(=O)c2ccc(OC)c(Cl)c2)c(=O)oc2ccccc12,2.7,7.5,-0.1,69.0*,2.4,-0.3,4.9,101.3,
Cc1cc(Cl)c2oc(C(=O)NC3CCC(O)CC3)c(C)c2c1 (stereo not drawn),-2.4,3.2,-1.8,65.0*,3.6,-1.4,-0.3,96.6,
SMILES,CAL PDZ FP-1,Tn6 DDE FP,CAL PDZ FP-2,GRK2 inh,DDE Tn7 FP inh,ARNT-TACC3 inh,GRK2 inh confirm,Aptamer quench SP,others
COc1ccc(C2CC(c3cccs3)=NN2C(=O)c2ccc(Br)o2)cc1 (stereo not drawn),0.7,5.7,-1.6,86.0*,-2.9,1.5,·,·,GRK2 confirm 2=14.7;FAM quench CP2=108.0
COc1ccc(C(=O)N/C(=C/c2ccc(Cl)cc2)C(=O)Nc2ccc(C(=O)O)cc2)cc1,-3.6,1.9,-4.2,1.0,5.0,1.3,·,·,
CCOC(=O)[C@]12CCCC=C1N(Cc1ccc(OC)cc1)C(=O)[C@@H]2CC(=O)NCCc1ccccc1OC,·,-1.8,·,·,-0.1,·,·,·,
Oc1ccc(/C=C/c2ccc3cccc(O)c3n2)cc1Br,2.6,4.5,0.0,47.0*,-4.8,-3.4,-0.8,96.4,
O=[N+]([O-])c1ccc(/C=N/NC2=NS(=O)(=O)c3ccccc32)cc1,3.8,-3.6,-0.7,0.0,3.1,3.0,·,·,
CCN(CC)C(=O)Cn1cc(C(=O)C(=O)N2CCc3ccccc32)c2ccccc21,46.1*,4.8,-1.5,40.0,-0.4,-5.5,-0.6,100.0,
O=C(COC(=O)c1ccc(OC(F)(F)F)cc1)Nc1ncccn1,-2.5,5.8,-0.8,41.0*,-7.0,21.5,2.7,94.2,
CSCCC(NS(=O)(=O)c1ccccc1F)C(=O)NCc1cccs1 (stereo not drawn),-0.3,-4.0,0.0,61.0*,-4.5,1.6,1.1,115.9,
CN(C)CC#Cc1ccc([C@H]2[C@@H](CO)N3CCCCN(CC4CCOCC4)C[C@H]23)cc1,·,·,·,·,·,2.7,·,·,
CCN1CCN(CCCOc2ccc(-c3ccccc3)cc2)CC1,·,-6.0,·,30.0,-0.1,·,-7.8,103.9,
CSc1n[nH]c(-c2cccs2)n1,·,-2.0,·,·,2.9,·,·,·,
